Measured values of several laboratories.
Protocols differ between the studies behind these lines.
Target: Rho-associated protein kinase 2 (ROCK2, Homo sapiens, UniProt O75116)

O=C(NCCCN1CCOCC1)c1ccc(Nc2ncc(Cl)c(-c3ccc(Cl)s3)n2)cc1
remaining binding (binding, competition with immobilised ligand; 1 µM): 61%

Cc1cc(-n2nc(Cc3cc(F)cc(C(F)(F)F)c3)nc2C)ccc1C(N)=O
remaining binding (cell-free assay, competition with immobilised ligand; 1 µM): 96%

COc1cnc(Nc2cccc(S(N)(=O)=O)c2)nc1N1CCN(c2ccccc2)C(=O)C1
remaining binding (binding, competition with immobilised ligand; 1 µM): 78%

F[C@@H]1CCN(c2nccc(-c3cnn4ncccc34)n2)C1
remaining binding (binding; 1 µM): 100%

C=CC(=O)N1CCC(C(=O)NCC(=O)N2CCN(c3nc(-c4cnc(N)nc4C(F)F)nc(N4CCOCC4)n3)CC2)CC1
remaining binding (binding, competition with immobilised ligand; 1 µM): 90%

O=C(NCCCN1CCOCC1)c1ccc(Nc2nccc(-c3cc4ccccc4s3)n2)cc1
remaining binding (binding, competition with immobilised ligand; 1 µM): 46%

Nc1ncc2c(n1)-c1c([nH]c3ccc(C#CC4CC4)cc13)CCCC2
remaining binding (binding, competition with immobilised ligand; 1 µM): 75%

CN(c1nccc(-c2cnn3ncccc23)n1)C1CC1
remaining binding (binding; 1 µM): 100%

C[C@@H]1CN(c2ccc3ncc(-c4ccc5[nH]nc(C6CC6)c5c4)n3n2)C[C@H](C)O1
remaining binding (binding, competition with immobilised ligand; 50 nM): 69%

CNC(=O)Nc1ccc2c(c1)CC[C@@]21OC(=O)N(CC(=O)N(Cc2ccc(F)cc2)[C@@H](C)C(F)(F)F)C1=O
remaining binding (cell-free assay, competition with immobilised ligand; 1 µM): 96%

CCN1CCN(Cc2ccc(C(=O)Nc3ccc(C)c(Oc4ccc5c(c4)CC(=O)N5)c3)cc2C(F)(F)F)CC1
remaining binding (binding, competition with immobilised ligand; 1 µM): 74%

CNC(=O)[C@@H]1CC[C@@H](n2c(-c3ccc4cnccc4c3)nc3ccc(C(=O)NCc4cccc(C(N)=O)c4)cc32)C1
remaining binding (binding, competition with immobilised ligand; 1 µM): 100%

O=C(NCC1CCOCC1)c1n[nH]cc1NC(=O)c1c(F)cccc1F
remaining binding (binding, competition with immobilised ligand; 1 µM): 64%

COc1ncc2cc3ccccc3nc2c1C#N
remaining binding (cell-free assay, competition with immobilised ligand; 5 µM): 98%

O=C(N[C@H]1CCCCC/C=C\C2C[C@@]2(C(=O)O)NC(=O)[C@@H]2C[C@@H](Oc3ccncc3)CN2C1=O)OC1CCCC1 (stereo partly drawn)
remaining binding (binding, competition with immobilised ligand; 1 µM): 100%

CC1CCCN1c1nccc(-c2cnn3ncccc23)n1 (stereo not drawn)
remaining binding (binding; 1 µM): 100%

COCCOc1nc(-c2ccc(Cl)nc2)nc2c1CN(C(=O)c1ncn3ccccc13)CC2
remaining binding (cell-free assay, competition with immobilised ligand; 0.1 µM): 76%

C[C@@H]1CCN(c2nccc(-c3cnn4ncccc34)n2)C1
remaining binding (binding; 1 µM): 98%

C[C@@H](c1cccc(C#N)c1)n1cc(Cl)cc(C(N)=O)c1=N
remaining binding (cell-free assay, competition with immobilised ligand; 1 µM): 90%

N[C@@H]1CCN(c2nccc(-c3cnn4ncccc34)n2)C1
remaining binding (binding; 1 µM): 100%

O=C(NCCCC1CCCCC1)c1ccc(CNC(=O)c2cnn(-c3ccccc3)c2C(F)(F)F)cc1
remaining binding (cell-free assay, competition with immobilised ligand; 0.1 µM): 100%

CN(C)c1nccc(-c2cnc3ncccn23)n1
remaining binding (binding; 1 µM): 100%

CC1=C(C#N)C(c2ccc3c(c2)c(NC(=O)c2ccccc2C)nn3C)C(C#N)=C(C)N1
remaining binding (cell-free assay, competition with immobilised ligand; 1 µM): 93%

O=C(c1ccc(Nc2ncc(Cl)c(-c3ccc(Cl)s3)n2)cc1)N1CCC(N2CCCC2)CC1
remaining binding (binding, competition with immobilised ligand; 1 µM): 4.3%
